Experimental data as given in ChEMBL document CHEMBL1139252, “Inhibition of purple acid phosphatase with alpha-alkoxynaphthylmethylphosphonic acids” (Bioorg Med Chem Lett, 2009).

Legend:
[1] = target: T1, Fe(3+)-Zn(2+) purple acid phosphatase (Phaseolus vulgaris, UniProt P80366); test: Inhibition of red kidney bean PAP at pH 6.2
T1 sequence (P80366 whole entry): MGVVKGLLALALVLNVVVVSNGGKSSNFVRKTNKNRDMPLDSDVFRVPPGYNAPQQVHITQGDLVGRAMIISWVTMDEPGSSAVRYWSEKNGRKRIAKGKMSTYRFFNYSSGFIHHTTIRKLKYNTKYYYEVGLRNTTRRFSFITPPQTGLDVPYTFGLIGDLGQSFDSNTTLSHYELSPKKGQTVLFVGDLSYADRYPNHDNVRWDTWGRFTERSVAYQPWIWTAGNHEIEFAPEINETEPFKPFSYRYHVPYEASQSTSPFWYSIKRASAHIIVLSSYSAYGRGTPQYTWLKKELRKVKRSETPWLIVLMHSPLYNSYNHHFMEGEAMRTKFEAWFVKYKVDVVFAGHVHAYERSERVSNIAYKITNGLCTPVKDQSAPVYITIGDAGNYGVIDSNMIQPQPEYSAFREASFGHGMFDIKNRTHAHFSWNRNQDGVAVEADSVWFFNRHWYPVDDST
How it was run: (§1)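 Each enzyme was run at its own pH optimum: red kidney bean PAP at pH 6.2 and pig PAP at pH 4.9. IC50 values were determined experimentally. Separate inhibition constants were derived for binding to the free enzyme and to the enzyme–substrate complex.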

[2] = Inhibition of human PAP
[3] = Inhibition of pig PAP at pH 4.9; set-up: species or system Sus scrofa; how it was run: as §1

| Structure (SMILES) | IC50 [1] [µM] | IC50 [3] [µM] | IC50 [2] [µM] |
| --- | --- | --- | --- |
| O=P(O)(O)Cc1cccc2ccccc12 | > 7000 |  | 30 |
| O=P(O)(O)C(O)c1cccc2ccccc12 (stereo not given) | 5000 |  |  |
| O=C(c1ccccc1)C(C(=O)c1ccccc1)(c1cccc2ccccc12)P(=O)(O)O |  |  | 1.4 |

Second part, led by results:

| IC50 [1] [µM] | IC50 [3] [µM] | Structure (SMILES) | IC50 [2] [µM] |
| --- | --- | --- | --- |
| 8 | 20 | CCCCCCCCCCOC(c1cccc2ccccc12)P(=O)(O)O (racemic) |  |
| 1000 | 430 | CCCCCCOC(c1cccc2ccccc12)P(=O)(O)O (racemic) |  |
| 100 | 30 | CCCCCCCCOC(c1cccc2ccccc12)P(=O)(O)O (racemic) |  |
